From paper PMC12135072 (RSC Medicinal Chemistry, 2025)

Tests used:
[1] = tested on: HCT116 (ATCC – CCL-247, colon carcinoma); experiment: MTT cell viability assay, HCT116; type: cell-based; details: Homo sapiens, HCT-116, read-out: IC50 HCT116
[2] = tested on: MRC5 (ATCC – CCL-171, human diploid fibroblast cell line); experiment: cells; details: MRC5, read-out: IC50 MRC5
[3] = tested on: MCF7 (ATCC – HTB-22, breast carcinoma); experiment: MTT cell viability assay, MCF7; type: cell-based; details: Homo sapiens, MCF7, read-out: IC50 MCF7
[4] = tested on: A549 (ATCC – CCL-185, lung carcinoma); experiment: MTT cell viability assay, A549; type: cell-based; details: Homo sapiens, A549, read-out: IC50 A549
[5] = tested on: MCF7 breast cancer cells; experiment: Apoptosis, annexin V staining and flow cytometry; type: cell-based; details: compounds at IC50, etoposide 10 μM
Summary of the method: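 MCF7 cells were exposed to the test compounds for 24 or 48 h, with etoposide (10 μM) as the positive control and 0.1% DMSO as the untreated control. Cells were stained with annexin V and analysed by flow cytometry into live, early apoptotic and late apoptotic fractions.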

[6] = tested on: MCF7 cells; experiment: Cell cycle analysis; type: cell-based; details: compounds at IC50, ETP 10 μM
Summary of the method: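 MCF7 cells were treated with the test compounds for 24 and 48 h, with etoposide as the positive control and 0.1% DMSO as the vehicle. Cells were stained with propidium iodide and their G1, S and G2 distribution was read by flow cytometry. n = 3; two-way ANOVA with Tukey's test.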

[7] = tested on: MCF7 cell line; experiment: γH2AX labelling for DNA double-strand breaks; type: cell-based; details: compounds at IC50, etoposide 10 μM
Summary of the method: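 To detect DNA double-strand breaks, MCF7 cells were exposed to the test compounds for 24 and 48 h, with etoposide as the positive control and 0.1% DMSO as the vehicle. γH2AX labelling was quantified by flow cytometry. n = 3; two-way ANOVA with Tukey's test.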

SMILES	IC50 [1] [µM]	IC50 [2] [µM]	IC50 [3] [µM]	IC50 [4] [µM]	further results
Cc1ccn(-c2ccc(C3C(C#N)=C(N)OC4=C3C(=O)CCC4)cc2)n1 (stereo not drawn) [Compound 7a, 2-amino-4-(4-(3-methyl-1H-pyrazol-1-yl)phenyl)-5-oxo-5,6,7,8-tetrahydro-4H-chromene-3-carbonitrile]	139 ± 3.89	> 200	190 ± 5.34	89.7 ± 4.38	–
Cc1cnn(-c2ccc(C3C(C#N)=C(N)OC4=C3C(=O)CCC4)cc2)c1 (stereo not drawn) [Compound 7b, 2-Amino-4-(4-(4-methyl-1H-pyrazol-1-yl)phenyl)-5-oxo-5,6,7,8-tetrahydro-4H-chromene-3-carbonitrile]	163 ± 3.14	> 200	24 ± 2.27	147 ± 3.61	–
Cc1cc(C)n(-c2ccc(C3C(C#N)=C(N)OC4=C3C(=O)CCC4)cc2)n1 (stereo not drawn) [Compound 7c, 2-Amino-4-(4-(3,5-dimethyl-1H-pyrazol-1-yl)phenyl)-5-oxo-5,6,7,8-tetrahydro-4H-chromene-3-carbonitrile]	194 ± 6.01	> 200	22.9 ± 1.31	> 200	–
N#CC1=C(N)OC2=C(C(=O)CCC2)C1c1ccc(-n2cc(Br)cn2)cc1 (stereo not drawn) [Compound 7d, 2-Amino-4-(4-(4-bromo-1H-pyrazol-1-yl)phenyl)-5-oxo-5,6,7,8-tetrahydro-4H-chromene-3-carbonitrile]	45.7 ± 0.67	> 200	56.1 ± 3.79	23.6 ± 1.29	–
N#CC1=C(N)OC2=C(C(=O)CCC2)C1c1ccc(-n2ccc(C(F)(F)F)n2)cc1 (stereo not drawn) [Compound 7e, 2-Amino-5-oxo-4-(4-(3-(trifluoromethyl)-1H-pyrazol-1-yl)phenyl)-5,6,7,8-tetrahydro-4H-chromene-3-carbonitrile]	72.2 ± 0.96	> 200	15 ± 0.78	18 ± 0.45	–
Cc1cncn1-c1ccc(C2C(C#N)=C(N)OC3=C2C(=O)CC(C)(C)C3)cc1 (stereo not drawn) [Compound 8c, 2-Amino-7,7-dimethyl-4-(4-(5-methyl-1H-imidazol-1-yl)phenyl)-5-oxo-5,6,7,8-tetrahydro-4H-chromene-3-carbonitrile]	162 ± 6.91	> 200	83.2 ± 2.11	133 ± 5.81	–
CCc1nccn1-c1ccc(C2C(C#N)=C(N)OC3=C2C(=O)CC(C)(C)C3)cc1 (stereo not drawn) [Compound 8d, 2-Amino-4-(4-(2-ethyl-1H-imidazol-1-yl)phenyl)-7,7-dimethyl-5-oxo-5,6,7,8-tetrahydro-4H-chromene-3-carbonitrile]	137 ± 5.82	> 200	> 200	19.8 ± 0.94	–
CC1(C)CC(=O)C2=C(C1)OC(N)=C(C#N)C2c1ccc(-n2cnc(Br)c2)cc1 (stereo not drawn) [Compound 8e, 2-Amino-4-(4-(4-bromo-1H-imidazol-1-yl)phenyl)-7,7-dimethyl-5-oxo-5,6,7,8-tetrahydro-4H-chromene-3-carbonitrile]	77.6 ± 1.58	> 200	74.87 ± 0.17	30.6 ± 1.85	–
N#CC1=C(N)Oc2c(c(=O)oc3ccccc23)C1c1ccc(OCc2cn(-c3ccccc3)nn2)cc1 (stereo not drawn) [Compound 15a, 2-Amino-5-oxo-4-(4-((1-phenyl-1H-1,2,3-triazol-4-yl)methoxy)phenyl)-4H,5H-pyrano[3,2-c]chromene-3-carbonitrile]	> 200	146.5 ± 0.53	> 200	> 200	–
N#CC1=C(N)Oc2c(c(=O)oc3ccccc23)C1c1ccc(OCc2cn(-c3ccc(Cl)cc3)nn2)cc1 (stereo not drawn) [Compound 15b, 2-Amino-4-(4-((1-(4-chlorophenyl)-1H-1,2,3-triazol-4-yl)methoxy)phenyl)-5-oxo-4H,5H-pyrano[3,2-c]chromene-3-carbonitrile]	> 200	> 200	> 200	> 200	–
N#CC1=C(N)Oc2c(c(=O)oc3ccccc23)C1c1ccc(OCc2cn(-c3ccc(Br)cc3)nn2)cc1 (stereo not drawn) [Compound 15c, 2-Amino-4-(4-((1-(4-bromophenyl)-1H-1,2,3-triazol-4-yl)methoxy)phenyl)-5-oxo-4H,5H-pyrano[3,2-c]chromene-3-carbonitrile]	> 200	66.9 ± 1.6	> 200	> 200	–
Cc1ccc(-n2cc(COc3ccc(C4C(C#N)=C(N)Oc5c4c(=O)oc4ccccc54)cc3)nn2)cc1 (stereo not drawn) [Compound 15d, 2-Amino-5-oxo-4-(4-((1-(p-tolyl)-1H-1,2,3-triazol-4-yl)methoxy)phenyl)-4H,5H-pyrano[3,2-c]chromene-3-carbonitrile]	> 200	> 200	> 200	> 200	–
COc1ccc(-n2cc(COc3ccc(C4C(C#N)=C(N)Oc5c4c(=O)oc4ccccc54)cc3)nn2)cc1 (stereo not drawn) [Compound 15e, 2-Amino-4-(4-((1-(4-methoxyphenyl)-1H-1,2,3-triazol-4-yl)methoxy)phenyl)-5-oxo-4H,5H-pyrano[3,2-c]chromene-3-carbonitrile]	> 200	> 200	> 200	> 200	–
N#CC1=C(N)Oc2c(c(=O)oc3ccccc23)C1c1ccc(-n2ccnn2)cc1 (stereo not drawn) [Compound 15f, 4-(4-(1H-1,2,3-Triazol-1-yl)phenyl)-2-amino-5-oxo-4H,5H-pyrano[3,2-c]chromene-3-carbonitrile]	163 ± 5.45	156 ± 0.48	145 ± 2.75	72.9 ± 2.26	–
N#CC1=C(N)Oc2c(c(=O)oc3ccccc23)C1c1ccc(-n2cnnn2)cc1 (stereo not drawn) [Compound 15g, 4-(4-(1H-Tetrazol-1-yl)phenyl)-2-amino-5-oxo-4H,5H-pyrano[3,2-c]chromene-3-carbonitrile]	> 200	> 200	> 200	> 200	–
Cc1cc2c(c(=O)o1)C(c1ccc(OCc3cn(-c4ccccc4)nn3)cc1)C(C#N)=C(N)O2 (stereo not drawn) [Compound 17a, 2-Amino-7-methyl-5-oxo-4-(4-((1-phenyl-1H-1,2,3-triazol-4-yl)methoxy)phenyl)-4H,5H-pyrano[4,3-b]pyran-3-carbonitrile]	> 200	> 200	> 200	80.5 ± 4.68	–
Cc1cc2c(c(=O)o1)C(c1ccc(OCc3cn(-c4ccc(Cl)cc4)nn3)cc1)C(C#N)=C(N)O2 (stereo not drawn) [Compound 17b, 2-Amino-4-(4-((1-(4-chlorophenyl)-1H-1,2,3-triazol-4-yl)methoxy)phenyl)-7-methyl-5-oxo-4H,5H-pyrano[4,3-b]pyran-3-carbonitrile]	47.4 ± 4.13	> 200	36.06 ± 0.31	20.4 ± 1.87	–
Cc1cc2c(c(=O)o1)C(c1ccc(OCc3cn(-c4ccc(Br)cc4)nn3)cc1)C(C#N)=C(N)O2 (stereo not drawn) [Compound 17c, 2-Amino-4-(4-((1-(4-bromophenyl)-1H-1,2,3-triazol-4-yl)methoxy)phenyl)-7-methyl-5-oxo-4H,5H-pyrano[4,3-b]pyran-3-carbonitrile]	> 200	> 200	> 200	> 200	–
Cc1ccc(-n2cc(COc3ccc(C4C(C#N)=C(N)Oc5cc(C)oc(=O)c54)cc3)nn2)cc1 (stereo not drawn) [Compound 17d, 2-Amino-7-methyl-5-oxo-4-(4-((1-(p-tolyl)-1H-1,2,3-triazol-4-yl)methoxy)phenyl)-4H,5H-pyrano[4,3-b]pyran-3-carbonitrile]	> 200	> 200	> 200	> 200	–
COc1ccc(-n2cc(COc3ccc(C4C(C#N)=C(N)Oc5cc(C)oc(=O)c54)cc3)nn2)cc1 (stereo not drawn) [Compound 17e, 2-Amino-4-(4-((1-(4-methoxyphenyl)-1H-1,2,3-triazol-4-yl)methoxy)phenyl)-7-methyl-5-oxo-4H,5H-pyrano[4,3-b]pyran-3-carbonitrile]	> 200	> 200	52.2 ± 1.34	> 200	–
Cc1cc2c(c(=O)o1)C(c1ccc(-n3ccnn3)cc1)C(C#N)=C(N)O2 (stereo not drawn) [Compound 17f, 4-(4-(1H-1,2,3-Triazol-1-yl)phenyl)-2-amino-7-methyl-5-oxo-4H,5H-pyrano[4,3-b]pyran-3-carbonitrile]	> 200	> 200	30.3 ± 1.73	> 200	–
Cc1cc2c(c(=O)o1)C(c1ccc(-n3cnnn3)cc1)C(C#N)=C(N)O2 (stereo not drawn) [Compound 17g, 4-(4-(1H-Tetrazol-1-yl)phenyl)-2-amino-7-methyl-5-oxo-4H,5H-pyrano[4,3-b]pyran-3-carbonitrile]	> 200	> 200	39.2 ± 2.71	164 ± 3.26	–
COc1cc([C@@H]2c3cc4c(cc3[C@@H](O[C@@H]3O[C@@H]5CO[C@@H](C)O[C@H]5[C@H](O)[C@H]3O)[C@H]3COC(=O)[C@H]23)OCO4)cc(OC)c1O [Etoposide, reference compound]	–	–	–	–	early apoptotic cells ([5]; MCF7, 24 hours): 6.42 ± 0.27%; late apoptotic cells ([5]; MCF7, 24 hours): 12.25 ± 0.08%; early apoptotic cells ([5]; MCF7, 48 hours): 3.28 ± 0.16%; late apoptotic cells ([5]; MCF7, 48 hours): 11.8 ± 0.29%; live cells ([5]; MCF7, 48 hours): 83.15 ± 0.50%; cells in G1 phase ([6]; MCF7, 24 hours): 26.61 ± 0.54%; cells in G2 (G2/M) phase ([6]; MCF7, 24 hours): 49.03 ± 0.99%; G1 phase population ([6]; MCF7, 48 hours): 18.3 ± 1.67%; G2 (G2/M) phase population ([6]; MCF7, 48 hours): 59.36 ± 4.79%; γH2AX levels ([7]; MCF7, 24 hours): 8.8 ± 0.62; γH2AX levels ([7]; MCF7, 48 hours): 39.44 ± 1.69
